This note sets out measurements from ChEMBL document CHEMBL5260843 (J Med Chem, 2019).

Data set [1] can be described thus: Metabolic stability in dog liver microsomes assessed as intrinsic clearance. It counts as ADME, Canis lupus familiaris, Microsome. To be noted: read-out: CLH.
Data set [2] can be described thus: Metabolic stability in human liver microsomes assessed as intrinsic clearance. It counts as ADME, Microsome. To be noted: read-out: CLH. A general note: Microsomes from liver hold many membrane-bound enzymes, among them those of drug oxidation.
Data set [3] concerns MGC-803. In words: Induction of ROS generation in human MGC-803 cells at 0.3 uM incubated for 24 hrs by DCFH-DA staining based flow cytometry analysis (reference value: 2.2%). It counts as functional.
A further data set addresses Cullin-4B (Homo sapiens) (UniProt Q13620). In words: Inhibition of cullin4B neddylation in human KYSE-70 cells at 0.3 to 10 uM incubated for 24 hrs by Western blot analysis. To be noted: KYSE-70 cell line, dose 0.3-10 µM. In kind it is cell-based. An outline of the steps:
(§1)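 Cells in 6-well plates were exposed to compound for 24 h. MGC-803 were grown in DMEM and KYSE70 in RPMI 1640, both with 10% FBS at 37 °C and 5% CO2. Lysates were made in RIPA with protease inhibitors and quantified by BCA. 30 μg protein was run on 8% SDS-PAGE and blotted to nitrocellulose. Primary antibodies were applied overnight at 4 °C, then HRP secondaries, with ECL and film detection. GAPDH was the loading control. Run three times.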
(In general: Immunoblotting shows a protein as a band on a membrane.)

The next data set has as its system KYSE-70 cell line. In words: Inhibition of cullin2 neddylation in human KYSE-70 cells at 0.3 to 10 uM incubated for 24 hrs by Western blot analysis. The conditions noted are these: dose 0.3-10 µM. It counts as cell-based. The procedure, abridged: as §1
Data set [4] has as its system MGC-803. In words: Inhibition of cullin2 neddylation in UBC/DCN1 overactivated human MGC-803 cells at 0.3 to 10 uM incubated for 24 hrs by Western blot analysis. The conditions noted are these: dose 0.3-10 µM. It counts as cell-based. An outline of the steps:
as §1

In the next data set the target is Cullin-1 (Homo sapiens) (UniProt Q13616). The experiment in a line: Inhibition of cullin1 neddylation in UBC/DCN1 overactivated human MGC-803 cells at 10 uM incubated for 24 hrs by Western blot analysis. It counts as cell-based. The procedure, abridged:
as §1

Data set [5] deals with MGC-803. The experiment in a line: Inhibition of cullin3 neddylation in UBC/DCN1 overactivated human MGC-803 cells at 3 uM incubated for 24 hrs by Western blot analysis. It counts as cell-based. The procedure, abridged: as §1
Data set [6] addresses CDK6/cyclin D3 (Homo sapiens) (UniProt P30281+Q00534). In words: Inhibition of full length human CDK6/N-terminal GST fused human cyclinD3 expressed in baculovirus expression system using 5-FAMIPTSPITTTYFFFKKK-COOH as substrate at 10 uM incubated for 60 mins in presence of ATP relative to control. An outline of the steps: (§2)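 CDK/cyclin complexes were assayed with 3 μM 5-FAM peptide substrate. ATP was 20 μM for CDK1, 30 μM for CDK2, 280 μM for CDK4, 800 μM for CDK6 and 10 μM for CDK9. Buffer was 50 mM HEPES pH 7.5, 0.0015% Brij-35, 10 mM MgCl2 and 2 mM DTT. Reactions ran 60 min at 28 °C and were stopped with EDTA. Caliper conversion values were converted to % inhibition.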

The target in data set [7] is DCN1-like protein 1/NEDD8-conjugating enzyme Ubc12 (Homo sapiens, UniProt Q96GG9). The experiment in a line: Inhibition of GST-tagged DCN1 PONY domain (unknown origin)/human N-terminal acetylated UBC12 (1 to 12 residues) protein-protein interaction incubated for 1 hr by HTRF analysis. It counts as protein assay. In general terms: Time-resolved FRET reads energy transfer from a long-lived donor to a nearby acceptor.
DCN1-like protein 1/NEDD8-conjugating enzyme Ubc12, sequence (Q96GG9 whole entry, the tested form may be a part): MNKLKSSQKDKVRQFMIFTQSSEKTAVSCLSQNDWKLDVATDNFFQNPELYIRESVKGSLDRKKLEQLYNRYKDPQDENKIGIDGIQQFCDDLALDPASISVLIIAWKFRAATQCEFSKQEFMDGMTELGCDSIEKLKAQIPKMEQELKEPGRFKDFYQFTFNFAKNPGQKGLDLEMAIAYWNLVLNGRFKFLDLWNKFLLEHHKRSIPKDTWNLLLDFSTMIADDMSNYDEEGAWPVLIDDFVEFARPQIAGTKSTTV
DCN1-like protein 1/NEDD8-conjugating enzyme Ubc12, sequence (P61081 whole entry, further chain, the tested form may be a part): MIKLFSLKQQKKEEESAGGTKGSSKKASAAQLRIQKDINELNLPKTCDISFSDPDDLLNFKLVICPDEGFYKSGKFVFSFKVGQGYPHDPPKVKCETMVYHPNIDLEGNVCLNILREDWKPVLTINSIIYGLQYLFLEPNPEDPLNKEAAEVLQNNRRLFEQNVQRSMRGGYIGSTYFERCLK

In data set [8] the target is CDK2/Cyclin A2 (Homo sapiens) (UniProt P24941+P20248). The experiment in a line: Inhibition of GST-tagged human CDK2/Cyclin A2 expressed in baculovirus infected Sf9 cells using 5-FAM-QSPKKG-CONH2 as substrate at 10 uM incubated for 60 mins in presence of ATP relative to control. The procedure, abridged: as §2
The subject of data set [9] is MGC-803. In words: Induction of p21 accumulation in human MGC-803 cells incubated for 24 hrs by Western blot analysis. In kind it is functional, cell-based. The conditions noted are these: dose 1-10 µM. An outline of the steps: as §1
Data set [10] deals with MGC-803. In words: Induction of p27 accumulation in human MGC-803 cells incubated for 24 hrs by Western blot analysis. In kind it is functional, cell-based. To be noted: dose 1-10 µM. The procedure, abridged:
as §1

For data set [11], the system named is KYSE-70. The experiment in a line: Induction of p27 accumulation in human KYSE-70 cells incubated for 24 hrs by Western blot analysis. It counts as functional, cell-based. The conditions noted are these: dose 0.3-10 µM. An outline of the steps: as §1
Data set [12] deals with MGC-803. In words: Upregulation of NRF2 protein expression in human MGC-803 cells incubated for 24 hrs by Western blot analysis. In kind it is functional, cell-based. To be noted: dose 1-10 µM. The procedure, abridged: (§3)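 Cells were grown at 37 °C in 5% CO2 with 10% FBS, MGC-803 in DMEM and KYSE70 in RPMI 1640. They were exposed to the indicated compound concentrations for 24 h, then lysed in RIPA with protease inhibitors and quantified by BCA. 30 μg of protein was run on 8% SDS-PAGE and blotted to nitrocellulose. Primary antibody was applied overnight at 4 °C, with HRP secondary and ECL film detection. GAPDH served as the loading control; the experiment was done three times.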

Data set [13] concerns KYSE-70. In words: Upregulation of NRF2 protein expression in human KYSE-70 cells incubated for 24 hrs by Western blot analysis. In kind it is functional, cell-based. The conditions noted are these: dose 0.3-10 µM. The procedure, abridged:
as §3

Data set [14] has as its target DCN1-like protein 1/NEDD8-conjugating enzyme Ubc12 (Homo sapiens) (UniProt Q96GG9+P61081). To be noted: dose 500.0 nM, time 1.0 hrs.

Activity calls are given as the source filed them. The rule behind the calls is not given here. Some results are limits rather than exact numbers.

Cullin-4B (Homo sapiens), sequence (Q13620 whole entry): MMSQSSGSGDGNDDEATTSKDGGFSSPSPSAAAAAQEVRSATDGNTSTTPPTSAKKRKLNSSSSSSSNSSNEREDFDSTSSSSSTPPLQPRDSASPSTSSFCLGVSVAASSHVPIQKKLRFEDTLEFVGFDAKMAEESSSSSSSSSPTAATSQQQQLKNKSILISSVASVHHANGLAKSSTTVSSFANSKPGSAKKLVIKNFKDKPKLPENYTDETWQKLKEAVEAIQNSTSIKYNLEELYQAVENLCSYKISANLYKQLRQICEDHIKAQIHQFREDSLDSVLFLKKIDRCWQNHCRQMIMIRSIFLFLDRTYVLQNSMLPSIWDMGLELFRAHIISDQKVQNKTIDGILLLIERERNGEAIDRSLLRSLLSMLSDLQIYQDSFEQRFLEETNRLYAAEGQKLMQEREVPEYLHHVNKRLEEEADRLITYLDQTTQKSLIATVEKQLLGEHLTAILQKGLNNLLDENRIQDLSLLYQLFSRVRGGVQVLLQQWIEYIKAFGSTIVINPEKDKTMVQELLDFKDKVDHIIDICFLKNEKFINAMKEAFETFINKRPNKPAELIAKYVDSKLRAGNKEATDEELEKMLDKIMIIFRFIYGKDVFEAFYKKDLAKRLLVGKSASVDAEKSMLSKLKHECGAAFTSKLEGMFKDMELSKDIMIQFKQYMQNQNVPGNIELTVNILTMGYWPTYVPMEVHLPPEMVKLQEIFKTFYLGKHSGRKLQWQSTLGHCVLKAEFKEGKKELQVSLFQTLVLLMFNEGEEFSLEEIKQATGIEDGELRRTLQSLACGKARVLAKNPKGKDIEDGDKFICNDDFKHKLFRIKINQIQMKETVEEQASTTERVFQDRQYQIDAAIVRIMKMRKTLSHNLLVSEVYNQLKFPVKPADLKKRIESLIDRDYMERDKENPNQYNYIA
Cullin-1 (Homo sapiens), sequence (Q13616 whole entry): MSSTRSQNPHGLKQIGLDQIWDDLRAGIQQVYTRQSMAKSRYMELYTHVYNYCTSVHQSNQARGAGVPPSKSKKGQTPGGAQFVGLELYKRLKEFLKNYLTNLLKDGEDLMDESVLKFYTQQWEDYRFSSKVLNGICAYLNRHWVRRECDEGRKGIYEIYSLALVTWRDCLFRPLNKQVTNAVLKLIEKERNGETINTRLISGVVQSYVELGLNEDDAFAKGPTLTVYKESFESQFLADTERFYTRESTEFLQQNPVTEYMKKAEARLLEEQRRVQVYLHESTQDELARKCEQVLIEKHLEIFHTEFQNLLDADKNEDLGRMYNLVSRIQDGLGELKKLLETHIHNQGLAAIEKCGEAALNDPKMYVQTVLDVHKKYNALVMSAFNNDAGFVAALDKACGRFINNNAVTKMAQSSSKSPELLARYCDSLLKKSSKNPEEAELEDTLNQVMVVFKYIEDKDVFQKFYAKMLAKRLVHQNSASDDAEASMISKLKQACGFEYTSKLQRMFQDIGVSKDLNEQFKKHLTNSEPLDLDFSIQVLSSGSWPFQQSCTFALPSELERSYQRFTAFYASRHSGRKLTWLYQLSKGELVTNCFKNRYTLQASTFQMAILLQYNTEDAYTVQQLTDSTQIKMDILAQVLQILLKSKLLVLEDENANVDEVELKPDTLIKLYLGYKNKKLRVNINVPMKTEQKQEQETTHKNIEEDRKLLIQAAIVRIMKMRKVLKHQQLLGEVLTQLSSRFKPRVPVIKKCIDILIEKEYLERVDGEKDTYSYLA
DCN1-like protein 1/NEDD8-conjugating enzyme Ubc12 (Homo sapiens), sequence (P61081 whole entry, looked up): as the sequence (P61081 whole entry, further chain, the tested form may be a part) above
DCN1-like protein 1/NEDD8-conjugating enzyme Ubc12 (Homo sapiens), sequence (Q96GG9 whole entry, looked up): as the sequence (Q96GG9 whole entry, the tested form may be a part) above

By inhibition is commonly meant the share of the control response that was lost under treatment. What is called IC50 is the concentration that inhibits the measured activity by half. Higher therefore signals lower potency. As for `Cc1cc(Sc2nnnn2CCN(C)C)n2nc(SCc3ccc(Cl)cc3)nc2n1.Cl`, the CLint scaled in [1] is 41.5 L/h/kg; in data set [2] it was above 20.9 L/h/kg. Further, the Activity in the data set with MGC-803 [3] was 2.8%; in the data set on MGC-803 [9], “Dose-Dependent Effect”; in the data set on MGC-803 [10], “Dose-Dependent Effect”; in the data set with KYSE-70 [11] it was “Dose-Dependent Effect”; with MGC-803 [12], “Dose-Dependent Effect”; with KYSE-70 [13] it was “Dose-Dependent Effect”. Also, the inhibition entry on Cullin-4B (Homo sapiens), with KYSE-70 cell line and in the data set with MGC-803 [4] was “inactive” throughout. Also, the inhibition entry (at Cullin-1 (Homo sapiens); with MGC-803 [5]; in [14]) was “Active” in each case. Further, the inhibition in [6] came out at 21.8%; in data set [8], 20.5%. In [7], this compound displayed an IC50 of 0.011 µM.
